Among the data in ChEMBL document CHEMBL1125542, “Dihydropyrimidine calcium channel blockers. 4. Basic 3-substituted-4-aryl-1,4-dihydropyrimidine-5-carboxylic acid esters. Potent antihypertensive agents” (J Med Chem, 1992) are IC50 values, retold here.

Assay [1] is filed under the species Oryctolagus cuniculus. The experiment in a line: In vitro inhibition of potassium-contracted rabbit aorta strips. In kind it is functional. Put shortly:
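Rabbit thoracic aorta strips contracted with potassium chloride (100 mM) in the presence of calcium. IC50 is the drug concentration giving 50% relaxation, reported with 95% confidence intervals.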

For assay [2], the species on record is Oryctolagus cuniculus. The experiment in a line: In vitro evaluation for the inhibition of potassium-contracted rabbit aorta strips by vasorelaxant assay. It counts as functional. The method in brief:
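Rabbit thoracic aorta strips contracted with potassium chloride (100 mM) in the presence of calcium. IC50 taken as the drug concentration giving 50% relaxation of the contraction, reported with 95% confidence intervals.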

Each structure is given as a SMILES string. Bounds are passed on as bounds.

`CC1=C(C(=O)OC(C)C)C(c2cccc([N+](=O)[O-])c2)N(C(=O)O[C@@H](C)CN(C)Cc2ccccc2)C(=O)N1` (some centres not stated) returned an IC50 in the assay filed under Oryctolagus cuniculus [1] of 57 nM.
On the same count and under the same terms, as for `CC1=NC(=S)N(C(=O)OC2CCN(Cc3ccc(F)cc3)CC2)[C@@H](c2ccccc2C(F)(F)F)/C1=C(\O)OC(C)C`, the figure is greater than 1000 nM; as for `CC1=NC(=S)N(C(=O)OC2CCN(Cc3ccccc3)CC2)C(c2ccccc2C(F)(F)F)/C1=C(\O)OC(C)C` (configuration not stated), 5 nM; as for `CC1=NC(=S)N(C(=O)OC2CCN(Cc3ccccc3)CC2)C(c2ccccc2[N+](=O)[O-])/C1=C(\O)OC(C)C` (configuration not stated), 2 nM.
Same read-out and setting: then `CC1=C(C(=O)OC(C)C)C(c2ccccc2[N+](=O)[O-])N(C(=O)OC2CCN(Cc3ccccc3)CC2)C(=O)N1` (configuration not stated), with 8 nM; and `CCOC(=O)N1C(=S)N=C(C)/C(=C(/O)OCC)C1c1cccc([N+](=O)[O-])c1` (configuration not stated), with 17 nM; and `CC1=NC(=S)N(C(=O)OC2CCN(Cc3ccccc3)CC2)C(c2ccccc2Cl)/C1=C(\O)OC(C)C` (configuration not stated), with 5 nM.
Still for that read-out and setting: as for `CC1=C(C(=O)OC(C)C)C(c2ccccc2C(F)(F)F)N(C(=O)OC2CCN(Cc3ccccc3)CC2)C(=O)N1` (configuration not stated), the figure is 50 nM; as for `CCO/C(O)=C1\C(C)=NC(=S)N(C(=O)O[C@H]2CCN(Cc3ccccc3)C2)C1c1ccccc1C(F)(F)F` (some centres not stated), 2 nM.
In the assay filed under Oryctolagus cuniculus [1], `CC1=NC(=S)N(C(=O)OC2CCN(Cc3ccc(F)cc3)CC2)[C@H](c2ccccc2C(F)(F)F)/C1=C(\O)OC(C)C` returned an IC50 of 15 nM.
On the same count and under the same terms, as for `CC1=C(C(=O)OC(C)C)C(c2ccccc2C(F)(F)F)N(C(=O)O[C@H]2CCN(Cc3ccccc3)C2)C(=O)N1` (some centres not stated), the figure is 790 nM.
In turn, `COC(=O)C1=C(C)NC(C)=C(C(=O)OC)C1c1ccccc1[N+](=O)[O-]` [NIFEDIPINE] displayed an IC50 in the assay filed under Oryctolagus cuniculus [2] of 2 nM.
`CC1=C(C(=O)OC(C)C)C(c2ccccc2C(F)(F)F)N(CCC2CCN(Cc3ccccc3)CC2)C(S)=N1` (configuration not stated) showed an IC50 in the assay listed under Oryctolagus cuniculus [1] of 120 nM.
Still for that read-out and setting: as for `CCOC(=O)N1C(=S)N=C(C)/C(=C(/O)OCC)C1c1ccccc1C(F)(F)F` (configuration not stated), the figure is 41 nM; as for `CC1=C(C(=O)OC(C)C)C(c2ccccc2C(F)(F)F)N(C(=O)OC2CCCN(Cc3ccccc3)C2)C(=O)N1` (configuration not stated), 130 nM.
On to `CC1=C(C(=O)OC(C)C)C(c2cccc([N+](=O)[O-])c2)N(CCCN(C)Cc2ccccc2)C(S)=N1` (configuration not stated), for which the IC50 in the assay listed under Oryctolagus cuniculus [1] was determined as 72 nM.
Take `CCO/C(O)=C1\C(C)=NC(=S)N(C(=O)OCCN(C)Cc2ccccc2)C1c1ccccc1C(F)(F)F` (configuration not stated): the IC50 in the assay filed under Oryctolagus cuniculus [1] came out at 23 nM.
Same read-out and setting: then `CCO/C(O)=C1\C(C)=NC(=S)N(C(=O)OC(C)C)C1c1ccccc1C(F)(F)F` (configuration not stated), with 50 nM; and `CC1=C(C(=O)OC(C)C)C(c2ccccc2C(F)(F)F)N(C(=O)O[C@@H]2CCN(Cc3ccccc3)C2)C(=O)N1` (some centres not stated), with 360 nM.
`CC1=C(C(=O)OC(C)C)C(c2ccccc2C(F)(F)F)N(C(=O)OC2CCN(Cc3ccc(Cl)cc3)CC2)C(=O)N1` (configuration not stated) came in with an IC50 in the assay filed under Oryctolagus cuniculus [1] of 55 nM.
Same read-out and setting: then `CCOC(=O)C1=C(C)N=C(S)NC1c1cccc([N+](=O)[O-])c1` (configuration not stated), with greater than 1000 nM.
`CCOC(=O)N1C(=S)N=C(C)/C(=C(/O)OCCN(C)Cc2ccccc2)C1c1cccc([N+](=O)[O-])c1` (configuration not stated): in the assay filed under Oryctolagus cuniculus [1], half-maximal inhibition (IC50) required 34 nM.
On the same count and under the same terms, as for `CCCN1C(S)=NC(C)=C(C(=O)OC2CCN(Cc3ccccc3)CC2)C1c1ccccc1C(F)(F)F` (configuration not stated), the figure is greater than 1000 nM; as for `CCOC(=O)N1C(=S)N=C(C)/C(=C(/O)OCCN(C)Cc2ccccc2)C1c1ccccc1C(F)(F)F` (configuration not stated), 22 nM.
Same read-out and setting: then `CC1=C(C(=O)OC(C)C)C(c2cccc([N+](=O)[O-])c2)N(C(=O)OC2CCN(Cc3ccccc3)CC2)C(=O)N1` (configuration not stated), with 12 nM; and `CC1=NC(=S)N(C(=O)OC2CCN(Cc3ccc(F)cc3)CC2)C(c2ccccc2C(F)(F)F)/C1=C(\O)OC(C)C` (configuration not stated), with 7 nM; and `CC1=C(C(=O)OCC(C)C)C(c2ccccc2C(F)(F)F)N(C(=O)OC2CCN(Cc3ccccc3)CC2)C(=O)N1` (configuration not stated), with 98 nM.
Same read-out and setting: as for `CC1=NC(=S)N(C(=O)OC2CCN(Cc3ccccc3)CC2)C(c2cccc([N+](=O)[O-])c2)/C1=C(\O)OC(C)C` (configuration not stated), the figure is 4 nM; as for `CC1=C(C(=O)OC(C)C)C(c2cccc([N+](=O)[O-])c2)N(C(=O)O[C@H](C)CN(C)Cc2ccccc2)C(=O)N1` (some centres not stated), 64 nM; as for `CCO/C(O)=C1\C(C)=NC(=S)N(C(=O)OC2CCN(Cc3ccccc3)CC2)C1c1ccccc1C(F)(F)F` (configuration not stated), 9 nM.
`CCO/C(O)=C1\C(C)=NC(=S)N(C(=O)OCCN(C)Cc2ccccc2)C1c1cccc([N+](=O)[O-])c1` (configuration not stated) displayed an IC50 in the assay filed under Oryctolagus cuniculus [1] of 29 nM.
On the same count and under the same terms, then `CCOC(=O)C1=C(COCCN)NC(C)=C(C(=O)OC)C1c1ccccc1Cl` (configuration not stated) [AMLODIPINE], with 3 nM.

Usually IC50 stands for the concentration at which inhibition is half-maximal. A high value points to lower potency.
